# Measurements from ChEMBL document CHEMBL1146333, “Synthesis and antitumor evaluation of a novel series of triaminotriazine derivatives” (Bioorg Med Chem, 2007).
# Activity calls are given as the source filed them. No cut-off for these calls is given here.
# What was measured:
# HT-29 [1] = test: Growth inhibition of human HT29 cells after 72 hrs by SRB assay; type: functional, cell-based; conditions: HT-29, 72 h
# Method in brief: (§1)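 HCT-116 and HT-29 human colorectal lines (ATCC) grown in RPMI-1640 with 10% FBS, 2 mmol/L glutamine, penicillin/streptomycin, at 37 °C in 5% CO2. Seeded at 6000 cells/well, attached overnight, then treated in triplicate with graded concentrations for 72 h. Cells fixed in 10% TCA, stained with SRB, and A515 read. IC50 obtained by the Logit method; mean of three independent tests.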
# HCT-116 [2] = test: Growth inhibition of human HCT116 cells at 10 uM after 72 hrs by SRB assay; type: functional; conditions: for inhibition at 10 µM: HCT-116, 72 h
# Method in brief: (§2)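 SRB growth assay on HCT-116 or HT-29 cells (RPMI-1640, 10% FBS, 37 °C, 5% CO2). Seeded at 6000 cells/well, attached overnight, exposed in triplicate at 10 μM for 72 h. Cells TCA-fixed, SRB-stained, A515 read. Percent inhibition = [1 − A515 treated/A515 control] × 100; mean of three determinations.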
# HT-29 [3] = test: Growth inhibition of human HT29 cells at 10 uM after 72 hrs by SRB assay; type: functional; conditions: for inhibition at 10 µM: HT-29, 72 h; method in brief: as §2
# HCT-116 [4] = test: Growth inhibition of human HCT116 cells after 72 hrs by SRB assay; type: functional, cell-based; conditions: HCT-116, 72 h; method in brief: as §1
# Mus musculus [5] = test: Increase in body weight in KM mouse at 200 mg/kg, ip after 7 days; type: functional; conditions: route intraperitoneal
# Method in brief: (§3)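 Sarcoma 180 cells implanted in the axilla of female KM mice (6–8 weeks) on Day 0, randomized on Day 1 (control 20/group, treated 10/group). Treated mice got 200 mg/kg ip once daily for 7 days, suspended in 0.5% CMC. Mice killed 24 h after the last dose; body and tumor weights taken. Inhibition = (control − treated mean tumor weight)/control mean tumor weight × 100%.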
# Mus musculus [6] = test: Increase in body weight in KM mouse at 100 mg/kg, ip; type: functional; conditions: route intraperitoneal
# Rattus norvegicus = test: Volume of distribution in Sprague-Dawley rat at 2 mg/kg, iv; type: ADME, organism-based; set-up: dose 2 mg/kg, route intravenous; conditions: in vivo
# Method in brief: (§4)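 Sprague–Dawley rats acclimatized one week, then given one iv dose of 2 mg/kg in PEG400:cremophor (100:15, v/v). Orbital-sinus blood drawn under light ether at 0, 5, 15, 30 min and 1, 2, 4, 6, 8 h; plasma stored at −70 °C.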
# [7] = Elimination half life in Sprague-Dawley rat at 10 mg/kg, po; type: ADME, organism-based; set-up: dose 10 mg/kg, route oral; conditions: in vivo
# Method in brief: (§5)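 Sprague–Dawley rats given one oral gavage dose of 10 mg/kg suspended in 0.5% CMC-Na. Orbital-sinus blood drawn at 0, 5, 15, 30 min and 1, 2, 4, 6, 8 h; plasma frozen at −70 °C, extracted with EtOAc, and quantified by LC–MS/MS. Cmax and Tpeak read directly from the data; t1/2 = 0.693/k; mean ± SD.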
# [8] = Elimination half life in Sprague-Dawley rat at 2 mg/kg, iv; type: ADME, organism-based; set-up: dose 2 mg/kg, route intravenous; conditions: in vivo; method in brief: as §4
# [9] = Oral bioavailability in Sprague-Dawley rat at 10 mg/kg; type: ADME, organism-based; conditions: in vivo
# Method in brief: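 Rats received 10 mg/kg oral (0.5% CMC-Na) or 2 mg/kg iv (PEG400:cremophor 100:15). Serial plasma samples, 0–8 h, quantified by LC–MS/MS after EtOAc extraction. F = (AUCoral × Dose_iv)/(AUC_iv × Dose_oral) × 100%.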
# [10] = Cmax in Sprague-Dawley rat at 10 mg/kg, po after 15 mins; type: ADME, organism-based; set-up: dose 10 mg/kg, route oral; conditions: in vivo; method in brief: as §5
# [11] = Mean resident time in Sprague-Dawley rat at 10 mg/kg, po; type: ADME, organism-based; set-up: dose 10 mg/kg, route oral; conditions: in vivo; method in brief: as §5
# [12] = Mean resident time in Sprague-Dawley rat at 2 mg/kg, iv; type: ADME, organism-based; set-up: dose 2 mg/kg, route intravenous; conditions: in vivo; method in brief: as §4
# Mus musculus [13] = test: Tumor weight in KM mouse at 100 mg/kg, ip; type: functional; conditions: route intraperitoneal
# [14] = Clearance in Sprague-Dawley rat at 2 mg/kg, iv; type: ADME, organism-based; set-up: dose 2 mg/kg, route intravenous; conditions: in vivo; method in brief: as §4
# Mus musculus [15] = test: Tumor weight in KM mouse at 200 mg/kg, ip after 7 days; type: functional; conditions: route intraperitoneal; method in brief: as §3
# Sarcoma-180 = test: Antitumor activity in sarcoma180 cells implanted in KM mouse at 200 mg/kg, ip after 7 days; type: functional; conditions: route intraperitoneal; method in brief: as §3
Compound,inhibition at 10 µM (HCT-116 [2]),inhibition at 10 µM (HT-29 [3]),also measured
Brc1ccc(Nc2nc(Nc3ccccc3)nc(N3CCOCC3)n2)cc1,77.7%,89.7%,IC50 (HT-29 [1]): 25 µM
COc1ccc(Nc2nc(NCCN3CCOCC3)nc(Nc3ccccc3)n2)cc1,–,74.6%,Activity (HCT-116 [2]): inactive
Fc1ccc(Nc2nc(N3CCOCC3)nc(N3CCOCC3)n2)cc1,–,80.2%,Activity (HCT-116 [2]): inactive
OCCN1CCN(c2nc(Nc3ccccc3)nc(Nc3ccccc3)n2)CC1,22%,76.1%,–
Fc1ccc(Nc2nc(Nc3ccccc3)nc(N3CCOCC3)n2)cc1,60.1%,90%,–
CSc1ccc(Nc2nc(Nc3ccc(C)cc3)nc(N3CCOCC3)n2)cc1,71.1%,54.1%,IC50 (HCT-116 [4]): 120 µM
COc1ccc(Nc2nc(Nc3ccccc3)nc(N3CCOCC3)n2)cc1OC,84.7%,76.4%,IC50 (HCT-116 [4]): 0.92 µM
COc1ccc(Nc2nc(Nc3ccccc3)nc(N3CCN(CCO)CC3)n2)cc1,19%,77.3%,–
NS(=O)(=O)c1ccc(Nc2nc(N3CCOCC3)nc(N3CCOCC3)n2)cc1,–,–,Activity (HCT-116 [2]): inactive; Activity (HT-29 [3]): inactive
c1ccc(Nc2nc(N3CCOCC3)nc(N3CCOCC3)n2)cc1,44.9%,80.5%,–
COc1cccc(Nc2nc(Nc3ccccc3)nc(N3CCOCC3)n2)c1,82.6%,87.4%,IC50 (HT-29 [1]): 39 µM
CCOc1ccc(Nc2nc(Nc3ccccc3)nc(N3CCOCC3)n2)cc1,64.1%,87.5%,–
COc1ccc(Nc2nc(N3CCOCC3)nc(N3CCOCC3)n2)cc1,6.9%,74.2%,–
Cc1ccc(CNc2nc(Nc3ccccc3)nc(N3CCOCC3)n2)cc1,15.7%,75.3%,–
COc1ccc(Nc2nc(NCCO)nc(Nc3ccccc3)n2)cc1,–,13.7%,Activity (HCT-116 [2]): inactive
Fc1ccc(Nc2nc(NCc3ccccc3)nc(N3CCOCC3)n2)cc1,10.1%,87.1%,–
Fc1ccc(Nc2nc(Nc3ccc(OC(F)(F)F)cc3)nc(N3CCOCC3)n2)cc1,62%,85.5%,–
COc1ccc(Nc2nc(Nc3ccc(OC)cc3)nc(N3CCN(CCO)CC3)n2)cc1,–,49.3%,Activity (HCT-116 [2]): inactive
C1CN(c2nc(N3CCOCC3)nc(N3CCOCC3)n2)CCO1,–,–,Activity (HCT-116 [2]): inactive; Activity (HT-29 [3]): inactive

Compound,inhibition at 10 µM (HCT-116 [2]),inhibition at 10 µM (HT-29 [3]),also measured
OCCNc1nc(Nc2ccccc2)nc(Nc2ccccc2)n1,–,33.9%,Activity (HCT-116 [2]): inactive
NC(=O)c1ccc(Nc2nc(Nc3ccccc3)nc(N3CCOCC3)n2)cc1,85.8%,87.8%,IC50 (HT-29 [1]): 8.1 µM; IC50 (HCT-116 [4]): 9.6 µM
Clc1ccc(Nc2nc(Nc3ccccc3)nc(N3CCOCC3)n2)cc1,51.7%,87.1%,IC50 (HT-29 [1]): 37 µM
NS(=O)(=O)c1ccc(Nc2nc(Nc3ccccc3)nc(N3CCOCC3)n2)cc1,96.2%,80.4%,IC50 (HCT-116 [4]): 2 µM
COc1ccc(Nc2nc(Nc3ccc(OC)cc3)nc(N3CCOCC3)n2)cc1,53.3%,80.6%,IC50 (HT-29 [1]): 100 µM
COc1ccc(Nc2nc(NCc3ccccc3)nc(N3CCOCC3)n2)cc1,20.1%,88.4%,–
c1ccc(Nc2nc(NCCN3CCOCC3)nc(Nc3ccccc3)n2)cc1,30.1%,23.4%,–
COc1ccccc1Nc1nc(Nc2ccccc2)nc(N2CCOCC2)n1,78.3%,89.3%,–
COc1ccc(Nc2nc(Nc3ccc(F)cc3)nc(N3CCOCC3)n2)cc1,–,82.3%,Activity (HCT-116 [2]): inactive
c1ccc(CNc2nc(Nc3ccccc3)nc(N3CCOCC3)n2)cc1,48.7%,90.5%,–
FC(F)(F)Oc1ccc(Nc2nc(Nc3ccccc3)nc(N3CCOCC3)n2)cc1,63.4%,87.3%,–
COc1ccc(Nc2nc(Nc3ccccc3)nc(N3CCOCC3)n2)cc1,81.4%,100%,IC50 (HT-29 [1]): 30 µM; Activity (Mus musculus [5]): 27.3 g; Activity (Mus musculus [6]): 29.3 g; Vdss (Rattus norvegicus): 2.11 L/kg; half-life [7]: 1.16 h; half-life [8]: 1.09 h; bioavailability [9]: 30.9%; Cmax [10]: 1290 ng/mL; MRT [11]: 1.88 h; MRT [12]: 1.06 h; Activity (Mus musculus [13]): 1.65 g; IC50 (HCT-116 [4]): 0.76 µM; clearance [14]: 22.7 mL/min/kg; Activity (Mus musculus [15]): 0.89 g; Activity (Sarcoma-180): 40.7%
COc1ccc(Nc2nc(Nc3ccc(SC)cc3)nc(N3CCOCC3)n2)cc1OC,79.2%,81.4%,–
NS(=O)(=O)c1ccc(Nc2nc(NCc3ccccc3)nc(N3CCOCC3)n2)cc1,–,68.6%,Activity (HCT-116 [2]): inactive
c1ccc(CNc2nc(NCc3ccccc3)nc(N3CCOCC3)n2)cc1,–,50%,Activity (HCT-116 [2]): inactive
COc1ccc(Nc2nc(Nc3ccc(S(N)(=O)=O)cc3)nc(N3CCOCC3)n2)cc1,69%,83.2%,–
c1ccc(CNc2nc(N3CCOCC3)nc(N3CCOCC3)n2)cc1,–,5.2%,Activity (HCT-116 [2]): inactive
c1ccc(Nc2nc(Nc3ccccc3)nc(N3CCOCC3)n2)cc1,81.3%,85%,IC50 (HT-29 [1]): 31 µM; IC50 (HCT-116 [4]): 4.7 µM
